Laboratory results from ChEMBL document CHEMBL4130429, “Hydroxytriazole derivatives as potent and selective aldo-keto reductase 1C3 (AKR1C3) inhibitors discovered by bioisosteric scaffold hopping approach” (Eur J Med Chem, 2017).
Activity calls are given as the source filed them. The calls are words filed in the database; no cut-off is given here.

Legend:
[1] = biological target: T1, Aldo-keto reductase family 1 member C3 (Homo sapiens, UniProt P42330); test: Inhibition of recombinant human AKR1C3 expressed in Escherichia coli BL21 (DE) using [14C]androstenedione as substrate in presence of NADPH generating system
T1 sequence (P42330 whole entry): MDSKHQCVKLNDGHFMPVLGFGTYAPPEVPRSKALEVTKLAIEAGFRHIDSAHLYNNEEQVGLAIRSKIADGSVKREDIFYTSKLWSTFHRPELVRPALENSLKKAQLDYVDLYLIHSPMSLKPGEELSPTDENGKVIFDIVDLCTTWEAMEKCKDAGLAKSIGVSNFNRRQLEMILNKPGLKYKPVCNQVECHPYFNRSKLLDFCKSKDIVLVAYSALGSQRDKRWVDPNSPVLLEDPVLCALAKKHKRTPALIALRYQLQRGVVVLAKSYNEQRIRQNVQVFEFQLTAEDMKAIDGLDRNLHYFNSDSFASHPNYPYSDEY
Method in brief: (§1)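 E. coli expressing AKR1C3, unlysed, suspended in 100 mM phosphate pH 6.6 (~15 µg protein). Incubated with [14C]androstenedione (6×10^-4 µCi), Tween 80 0.1 mg/mL, 1 mM ATP, 1 mM MgCl2 and NADPH-generating system (1 mM NADP+, 3 mM glucose-6-phosphate, 3 U G6PDH) for 30 min at 30 °C with shaking. Conversion to testosterone quantified by radioactivity scanning of TLC.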

[2] = biological target: T2, Aldo-keto reductase family 1 member C3 (Homo sapiens) (UniProt P42330); test: Inhibition of recombinant human AKR1C3 expressed in Escherichia coli BL21 […] at 50 uM using [14C]androstenedione as substrate in presence of NADPH generating system; method in brief: as §1
T2 sequence (whole entry): T1 sequence (P42330 whole entry)

[3] = Selectivity index, ratio of IC50 for ovine COX1 to IC50 for AKR1C3 (unknown origin)
[4] = biological target: T3, Prostaglandin G/H synthase 1 (Ovis aries) (UniProt P05979); test: Inhibition of ovine COX1 assessed as reduction in PGF2alpha production at 100 uM by ELISA
T3 sequence (whole entry): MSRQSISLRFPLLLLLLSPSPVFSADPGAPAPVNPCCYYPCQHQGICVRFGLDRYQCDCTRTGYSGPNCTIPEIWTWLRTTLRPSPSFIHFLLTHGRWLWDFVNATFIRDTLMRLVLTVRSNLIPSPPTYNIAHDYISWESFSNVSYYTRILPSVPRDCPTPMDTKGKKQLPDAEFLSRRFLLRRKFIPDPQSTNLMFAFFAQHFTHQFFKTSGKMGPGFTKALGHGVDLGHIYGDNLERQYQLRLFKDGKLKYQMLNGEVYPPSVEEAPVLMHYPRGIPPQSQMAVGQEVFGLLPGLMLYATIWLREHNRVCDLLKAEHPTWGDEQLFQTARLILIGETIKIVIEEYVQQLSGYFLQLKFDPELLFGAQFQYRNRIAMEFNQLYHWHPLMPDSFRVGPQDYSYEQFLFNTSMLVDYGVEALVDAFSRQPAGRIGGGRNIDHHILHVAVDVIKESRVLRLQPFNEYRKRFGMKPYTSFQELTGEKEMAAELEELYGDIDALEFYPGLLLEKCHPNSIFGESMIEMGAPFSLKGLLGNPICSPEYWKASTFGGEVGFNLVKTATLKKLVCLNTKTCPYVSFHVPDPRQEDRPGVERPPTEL

[5] = biological target: Prostaglandin G/H synthase 2 (Homo sapiens) (UniProt P35354); test: Inhibition of human COX2 assessed as reduction in PGF2alpha production at 100 uM by ELISA
Chain of Prostaglandin G/H synthase 2 (Homo sapiens) (P35354 whole entry, looked up): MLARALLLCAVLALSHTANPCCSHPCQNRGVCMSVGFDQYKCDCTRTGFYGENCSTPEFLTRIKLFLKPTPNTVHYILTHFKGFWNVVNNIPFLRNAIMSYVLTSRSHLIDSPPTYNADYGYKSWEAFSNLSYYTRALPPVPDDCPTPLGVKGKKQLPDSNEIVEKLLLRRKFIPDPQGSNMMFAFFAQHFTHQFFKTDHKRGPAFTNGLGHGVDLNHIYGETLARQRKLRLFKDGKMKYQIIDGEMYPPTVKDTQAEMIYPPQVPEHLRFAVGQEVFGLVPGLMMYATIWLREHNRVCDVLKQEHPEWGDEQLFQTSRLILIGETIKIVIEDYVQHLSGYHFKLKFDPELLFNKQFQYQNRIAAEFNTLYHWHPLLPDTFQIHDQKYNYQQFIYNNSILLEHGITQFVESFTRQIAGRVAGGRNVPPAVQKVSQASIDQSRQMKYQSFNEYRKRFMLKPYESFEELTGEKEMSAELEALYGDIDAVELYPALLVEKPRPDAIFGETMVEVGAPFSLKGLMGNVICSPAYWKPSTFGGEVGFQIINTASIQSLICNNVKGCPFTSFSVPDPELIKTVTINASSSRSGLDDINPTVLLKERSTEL

[6] = biological target: T4, Prostaglandin G/H synthase 1 (Ovis aries, UniProt P05979); test: Inhibition of ovine COX1 assessed as reduction in PGF2alpha production by ELISA
T4 sequence (P05979 whole entry): T3 sequence (whole entry)
Method in brief: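 Commercial COX (ovine COX-1/human COX-2) inhibitor screening kit. PGH2 formed by COX is reduced by SnCl2 to PGF2α, which is quantified by ELISA absorbance. IC50 by linear regression. Mean ± SE of at least three experiments.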

[7] = biological target: T5, Aldo-keto reductase family 1 member C2 (Homo sapiens, UniProt P52895); test: Inhibition of AKR1C2 (unknown origin) using S-tetralol as substrate by fluorimtery
T5 sequence (P52895 whole entry): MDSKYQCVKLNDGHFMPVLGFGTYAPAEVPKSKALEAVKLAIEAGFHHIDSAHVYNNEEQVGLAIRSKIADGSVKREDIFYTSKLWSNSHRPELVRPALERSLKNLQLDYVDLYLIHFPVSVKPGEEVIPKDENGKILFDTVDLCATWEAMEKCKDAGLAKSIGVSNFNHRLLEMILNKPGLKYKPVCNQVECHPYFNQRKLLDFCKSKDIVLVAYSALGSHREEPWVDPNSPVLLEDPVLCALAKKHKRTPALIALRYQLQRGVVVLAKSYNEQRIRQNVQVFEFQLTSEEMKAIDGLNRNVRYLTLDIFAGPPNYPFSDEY
Method in brief: (§2)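 Purified recombinant enzyme (GST-tagged, glutathione-sepharose purified, thrombin-cleaved) with S-tetralol in 100 mM phosphate pH 7, 200 µM NADP+, 10% ethanol. IC50 from initial velocities versus solvent controls; means of two experiments in triplicate.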

[8] = biological target: T1, Aldo-keto reductase family 1 member C3; test: Inhibition of AKR1C3 (unknown origin) using S-tetralol as substrate in presence of NADP+ by fluorimtery
Method in brief: as §2, with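 “ethanol. […] NADPH formation followed fluorimetrically (ex 340/em 460 nm) at 37 °C.” for “ethanol.”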

Homo sapiens [9] = species on record: Homo sapiens; test: Selectivity index, ratio of IC50 for AKR1C2 (unknown origin) to IC50 for AKR1C3 (unknown origin)
Homo sapiens [10] = species on record: Homo sapiens; test: Selectivity index, ratio of IC50 for human COX2 to IC50 for AKR1C3 (unknown origin)
CWR22R [11] = test: Antiproliferative activity against human 22Rv1 cells at 10 uM after 72 hrs by sulforhodamine B colorimetric proliferation assay; assay type: functional, cell-based
CWR22R [12] = test: Antiproliferative activity against human 22Rv1 cells after 72 hrs by sulforhodamine B colorimetric proliferation assay; assay type: functional, cell-based; conditions: 22Rv1, 72 h
Method in brief: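 22RV1 castration-resistant prostate cells were seeded at 10,000 cells/well in RPMI with 10% charcoal-stripped serum and allowed to adhere for 24 h at 37 °C, 5% CO2. Inhibitor dilutions in ethanol were added in triplicate for 72 h, with ethanol-matched controls (max 1% v/v). Growth was read by SRB and given as %T/C (treated/control OD). Means of two experiments, each in triplicate.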

CWR22R [13] = test: Synergistic antiproliferative activity against human 22Rv1 cells at 60 uM after 72 hrs in presence of 10 uM abiraterone by sulforhodamine B colorimetric proliferation assay; assay type: functional
Method in brief: (§3)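 Co-treatment by SRB assay: 22RV1 cells in RPMI with 10% charcoal-stripped serum, given 60 µM inhibitor with or without 10 µM abiraterone or 20 µM enzalutamide for 72 h. Growth expressed as % T/C (mean OD treated/control ×100). Means of two experiments in triplicate.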

CWR22R [14] = test: Synergistic antiproliferative activity against human 22Rv1 cells at 60 uM after 72 hrs in presence of 20 uM enzalutamide by sulforhodamine B colorimetric proliferation assay; assay type: functional; method in brief: as §3
CWR22R [15] = test: Inhibition of AKR1C3-mediated testosterone production in human 22Rv1 cells after 1 hr in presence of androstenedione by ELISA; assay type: functional, cell-based
Method in brief: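 22RV1 cells seeded at 30,000/well in RPMI with 10% charcoal-stripped serum, 24 h. Inhibitor added at four concentrations for 1 h, then 28 nM androstenedione, further 24 h. Supernatant testosterone measured by ELISA at 405 nm against a standard curve, corrected for androstenedione cross-reactivity. Means of two experiments in triplicate.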

CWR22R [16] = test: Inhibition of AKR1C3-mediated testosterone production in human 22Rv1 cells at 100 uM after 1 hr in presence of androstenedione by ELISA; assay type: functional; conditions: 22Rv1, 1 h
CWR22R [17] = test: Antiproliferative activity against human 22Rv1 cells at 60 uM after 72 hrs by sulforhodamine B colorimetric proliferation assay; assay type: functional, cell-based
CWR22R [18] = test: Antiproliferative activity against human 22Rv1 cells at 20 uM after 72 hrs by sulforhodamine B colorimetric proliferation assay; assay type: functional, cell-based

SMILES: Cn1nnc(O)c1C(=O)Nc1cccc(C(F)(F)F)c1
- IC50 [1]: 32.8 µM

SMILES: O=C(Nc1cccc(C(F)(F)F)c1)c1nonc1O
- inhibition [2]: 35.4%
- IC50 [1]: > 50 µM

SMILES: O=C(Nc1cccc(C(F)(F)F)c1)c1c(O)nnn1CC1CC1
- Ratio IC50 [3]: > 63
- inhibition [4]: 17%
- inhibition [5]: 9.6%
- IC50 [6]: > 100 µM
- IC50 [7]: 70.6 µM
- IC50 [1]: 13.2 µM
- IC50 [8]: 1.6 µM
- Ratio IC50 (Homo sapiens [9]): 44
- Ratio IC50 (Homo sapiens [10]): > 63

SMILES: C[C@]12CC[C@H](O)CC1=CC[C@@H]1[C@@H]2CC[C@]2(C)C(c3cccnc3)=CC[C@@H]12
- Activity (CWR22R [11]): inactive

SMILES: O=C(Nc1cccc(C(F)(F)F)c1)c1nsnc1O
- inhibition [2]: 47.2%
- IC50 [1]: ≥ 50 µM

SMILES: O=C(Nc1cccc(C(F)(F)F)c1)c1c(O)nnn1Cc1ccccc1
- IC50 (CWR22R [12]): 67.1 µM
- Ratio IC50 [3]: > 208
- inhibition [4]: 15%
- inhibition [5]: 7.5%
- IC50 [6]: > 100 µM
- IC50 [7]: 62.9 µM
- IC50 [1]: 10.2 µM
- IC50 [8]: 0.48 µM
- Ratio IC50 (Homo sapiens [9]): 131
- Ratio IC50 (Homo sapiens [10]): > 208

SMILES: O=C(O)c1ccccc1Nc1cccc(C(F)(F)F)c1 [FLUFENAMIC ACID]
- IC50 (CWR22R [12]): 115 µM
- IC50 [6]: 14 µM
- IC50 [1]: 8.63 µM
- IC50 [8]: 0.44 µM

SMILES: Cn1nc(O)c(C(=O)Nc2cccc(C(F)(F)F)c2)n1
- inhibition [2]: 18.5%
- IC50 [1]: > 50 µM

SMILES: O=C(Nc1cccc(C(F)(F)F)c1)c1nn(CC2CC2)nc1O
- inhibition [2]: 5.35%
- IC50 [1]: > 50 µM

SMILES: COc1ccc(Cn2nnc(O)c2C(=O)Nc2cccc(C(F)(F)F)c2)cc1
- IC50 (CWR22R [12]): 81.4 µM
- Activity (CWR22R [13]): 45%
- Ratio IC50 [3]: > 322
- inhibition [4]: 0%
- Activity (CWR22R [14]): 50%
- inhibition (CWR22R [15]): Dose-dependent effect
- inhibition [5]: 12%
- inhibition at 100 µM (CWR22R [16]): 50%
- IC50 [6]: > 100 µM
- IC50 [7]: 73.2 µM
- IC50 [1]: 3.56 µM
- IC50 [8]: 0.31 µM
- Activity (CWR22R [17]): inactive
- Ratio IC50 (Homo sapiens [9]): 236
- Ratio IC50 (Homo sapiens [10]): > 322

SMILES: CNC(=O)c1ccc(N2C(=S)N(c3ccc(C#N)c(C(F)(F)F)c3)C(=O)C2(C)C)cc1F
- Activity (CWR22R [18]): inactive
